According to ChEMBL document CHEMBL4364334, “Synthesis, biological evaluation and molecular modeling of novel selective COX-2 inhibitors: sulfide, sulfoxide, and sulfone derivatives of 1,5-diarylpyrrol-3-substituted scaffold” (Bioorg Med Chem, 2019):
pIC50: −log10 of the molar value.

What was measured:
[1] = target: T1, Prostaglandin G/H synthase 1 (Mus musculus, UniProt P22437); experiment: Inhibition of COX-1 in mouse J774 cells assessed as inhibition of PEG2 production using arachidonic acid as substrate pretreated for 15 mins followed by substrate addition measured after 30 mins by radioimmuno assay; format: cell-based
T1 sequence (P22437 whole entry): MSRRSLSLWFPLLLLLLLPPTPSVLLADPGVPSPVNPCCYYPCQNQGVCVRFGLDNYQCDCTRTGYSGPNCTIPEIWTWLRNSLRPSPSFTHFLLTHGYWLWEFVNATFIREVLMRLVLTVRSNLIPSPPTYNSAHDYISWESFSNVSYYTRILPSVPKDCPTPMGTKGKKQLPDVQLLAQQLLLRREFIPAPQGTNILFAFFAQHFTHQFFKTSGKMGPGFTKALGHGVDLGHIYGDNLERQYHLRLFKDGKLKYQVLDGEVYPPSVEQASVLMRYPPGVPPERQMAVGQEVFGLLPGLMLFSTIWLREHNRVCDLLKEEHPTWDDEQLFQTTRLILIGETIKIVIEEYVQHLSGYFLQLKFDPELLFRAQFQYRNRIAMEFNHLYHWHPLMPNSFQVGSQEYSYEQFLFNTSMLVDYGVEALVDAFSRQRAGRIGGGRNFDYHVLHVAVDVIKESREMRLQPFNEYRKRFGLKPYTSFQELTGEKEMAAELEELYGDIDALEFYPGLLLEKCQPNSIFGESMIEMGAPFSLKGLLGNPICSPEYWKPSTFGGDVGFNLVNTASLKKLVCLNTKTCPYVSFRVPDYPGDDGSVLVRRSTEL
Method in brief: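 Murine J774 macrophages were adhered 2 h at 37 °C in 5% CO2 and given fresh medium. They were pretreated 15 min with compound (10 µM; 0.1–1 µM when inhibition exceeded 50%), then incubated 30 min at 37 °C with 15 µM arachidonic acid. Supernatant PGE2 was measured by RIA. Values are means of 3 experiments of % inhibition versus control, with IC50 from a sigmoidal variable-slope fit.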

[2] = target: T2, Prostaglandin G/H synthase 2 (Mus musculus, UniProt Q05769); experiment: Inhibition of COX-2 in LPS-induced mouse J774 cells assessed as inhibition of PEG2 production after 24 hrs by radioimmuno assay; format: cell-based
T2 sequence (Q05769 whole entry): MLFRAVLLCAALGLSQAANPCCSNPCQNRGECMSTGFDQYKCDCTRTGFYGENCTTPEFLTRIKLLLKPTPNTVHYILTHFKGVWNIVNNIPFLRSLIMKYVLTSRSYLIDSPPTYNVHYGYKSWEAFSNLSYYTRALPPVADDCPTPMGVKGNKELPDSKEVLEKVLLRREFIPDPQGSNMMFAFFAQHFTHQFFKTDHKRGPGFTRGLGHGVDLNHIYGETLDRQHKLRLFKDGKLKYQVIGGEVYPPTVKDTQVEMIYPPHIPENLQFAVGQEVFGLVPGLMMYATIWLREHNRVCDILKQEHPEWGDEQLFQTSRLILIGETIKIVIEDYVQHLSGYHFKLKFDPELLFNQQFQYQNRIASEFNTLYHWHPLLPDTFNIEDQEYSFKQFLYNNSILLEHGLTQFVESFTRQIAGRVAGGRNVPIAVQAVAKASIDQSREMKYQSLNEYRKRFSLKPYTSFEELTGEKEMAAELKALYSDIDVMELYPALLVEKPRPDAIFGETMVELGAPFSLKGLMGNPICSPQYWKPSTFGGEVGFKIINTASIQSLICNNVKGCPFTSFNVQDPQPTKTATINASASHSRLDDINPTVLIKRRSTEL

[3] = species: Mus musculus; experiment: Selectivity index, ratio of IC50 for inhibition of COX-1 in mouse J774 cells to IC50 for inhibition of COX-2 in LPS-induced mouse J774 cells; format: cell-based
[4] = test system: Rattus norvegicus; experiment: (§1) Anti-inflammatory activity in rat assessed as effect on carrageenan-induced hyperalgesia by measuring paw pressure tolerance at 20 mg/kg, po administered as single dose preincubated with carrageenan for 4 hrs and followed by compound treatment and measured after 30 mins by paw-pressure test (reference value: 33.9 +/- 3.7 g); format: functional
[5] = test system: Rattus norvegicus; experiment: as §1, with “60” for “30”, “37.2” for “33.9”, “3.5” for “3.7”; format: functional
[6] = test system: Rattus norvegicus; experiment: as §1, with “90” for “30”, “36.7” for “33.9”, “4” for “3.7”; format: functional
[7] = test system: Rattus norvegicus; experiment: (§2) Antiinflammatory activity in rat assessed as effect on carrageenan-induced paw edema by measuring paw volume at 20 mg/kg, po administered as single dose preincubated with carrageenan for 4 hrs and followed by compound treatment and measured after 30 mins by plethysmometer (reference value: 2.78 +/- 0.09 ml); format: functional
[8] = test system: Rattus norvegicus; experiment: as §2, with “inhibition of” for “effect on”, “1 hr” for “30 mins”, “relative to untreated control” for “(reference value: 2.78 +/- 0.09 ml)”; format: functional
[9] = test system: Mus musculus; experiment: Antinociceptive activity in Swiss albino mouse model of acetic-acid-induced writhing assessed as inhibition of writhing numbers at 10 mg/kg, po measured starting 5 mins post acetic acid challenge for 10 mins (reference value: 30.5 +/- 3.7)
[10] = test system: Mus musculus; experiment: Antinociceptive activity in Swiss albino mouse model of acetic-acid-induced writhing assessed as inhibition of writhing numbers at 20 mg/kg, po measured starting 5 mins post acetic acid challenge for 10 mins (reference value: 30.5 +/- 3.7)
[11] = test system: Mus musculus; experiment: Antinociceptive activity in Swiss albino mouse model of acetic-acid-induced writhing assessed as inhibition of writhing numbers at 40 mg/kg, po measured starting 5 mins post acetic acid challenge for 10 mins (reference value: 30.5 +/- 3.7)

| SMILES | pIC50 [1] | pIC50 [2] | Ratio IC50 [3] | Activity [4] [g] | Activity [5] [g] | Activity [6] [g] | Activity [7] [mL] | inhibition in vivo at 20 mg/kg [8] [%] | Activity [9] | Activity [10] | Activity [11] |
| --- | --- | --- | --- | --- | --- | --- | --- | --- | --- | --- | --- |
| CCC[S+]([O-])CCc1cc(-c2ccc(S(C)(=O)=O)cc2)n(-c2ccccc2)c1C (centres undefined) | < 5.00 | 7.22 | > 167 |  |  |  |  |  |  |  |  |
| CCCS(=O)(=O)CCc1cc(-c2ccc(S(C)(=O)=O)cc2)n(-c2ccc(F)cc2)c1C | < 5.00 | 7.36 | > 227 |  |  |  |  |  |  |  |  |
| CCCS(=O)(=O)CCc1cc(-c2ccc(S(C)(=O)=O)cc2)n(-c2ccccc2)c1C | < 5.00 | 7.47 | > 294 |  |  |  |  |  |  |  |  |

The next lines start with results.

| pIC50 [1] | pIC50 [2] | SMILES | Ratio IC50 [3] | Activity [4] [g] | Activity [5] [g] | Activity [6] [g] | Activity [7] [mL] | inhibition in vivo at 20 mg/kg [8] [%] | Activity [9] | Activity [10] | Activity [11] |
| --- | --- | --- | --- | --- | --- | --- | --- | --- | --- | --- | --- |
| < 5.00 | 7.85 | CCCSCCc1cc(-c2ccc(S(C)(=O)=O)cc2)n(-c2ccccc2)c1C | > 714 | 46 | 40.3 | 40.2 | 1.69 | 100 | 32.6 | 25.9 | 26.4 |
| < 5.00 | 6.55 | CCCSCCc1cc(-c2ccc(S(C)(=O)=O)cc2)n(-c2cccc(F)c2)c1C | > 24 | 41.5 | 38.8 | 37.2 | 1.74 | 100 | 30.3 | 23.4 | 23.7 |
| < 5.00 |  | Cc1c(CCOCCO)cc(-c2ccc(S(C)(=O)=O)cc2)n1-c1ccc(F)cc1 |  |  |  |  |  |  |  |  |  |
| < 5.00 | 7.96 | CCCSCCc1cc(-c2ccc(S(C)(=O)=O)cc2)n(-c2ccc(F)cc2)c1C | > 909 | 57.3 | 50.4 | 41.9 | 1.75 | 100 | 28.7 | 17.4 | 15.9 |
| < 5.00 | 7.40 | CCC[S+]([O-])CCc1cc(-c2ccc(S(C)(=O)=O)cc2)n(-c2ccc(F)cc2)c1C (centres undefined) | > 250 | 53.5 | 42.5 | 38.2 | 1.55 | 100 | 28.8 | 23.4 | 20.3 |
